From ChEMBL document CHEMBL1123566, “Synthesis and cardiac electrophysiological activity of 2- and 3-[(substituted phenyl)alkyl]quinuclidines. Structure-activity relationships” (1987)
Several values for one entry are separate records, joined by “and”; a condition that tells them apart may be missing. Identical values can stand only once.

Experiments:
Canis familiaris [1] = test: Left ventricular refractory period was determined by intraduodenal administration of 30 mg/kg (high dose) of compound in anesthetized dogs. Value was reported for experiment 1; assay type: functional, Canis lupus familiaris, Cardiac ventricle
In short: (§1)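 Anesthetized dogs received two intraduodenal doses, the second cumulative (low dose/high dose). Left ventricular FRP and CT were measured 15, 30 and 45 min after dosing. Heart rate and mean blood pressure were taken during nonpacing intervals. Values are percent change from control. The vehicle was 5% dextrose in water/tragacanth. Activity was defined as ≥12% prolongation of FRP or CT.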

Canis familiaris [2] = test: Left ventricular refractory period was determined by intraduodenal administration of 10 mg/kg (low dose) of compound in anesthetized dogs. Value was reported for experiment 1; assay type: functional, Canis lupus familiaris, Cardiac ventricle; in short: as §1
Canis familiaris [3] = test: Mean arterial blood pressure was determined by intraduodenal administration of two dosages of 10 mg/kg of compound in anesthetized dogs. Value was reported for experiment 1; assay type: functional, Canis lupus familiaris; in short: as §1
Canis familiaris [4] = test: Conduction time was determined by intraduodenal administration of 30 mg/kg (high dose) of compound in anesthetized dogs. Value was reported for experiment 1; assay type: functional, Canis lupus familiaris
In short: (§2)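 Anesthetized dogs; compound given intraduodenally, generally as two doses, the second a cumulative (high) dose. LV functional refractory period and conduction time measured 15, 30 and 45 min after dosing; heart rate and blood pressure measured during nonpacing intervals. Values are % change from control, given per individual animal. Active if FRP or CT prolonged by ≥12%.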

Canis familiaris [5] = test: Mean arterial blood pressure was determined by intraduodenal administration of two dosages of 10 mg/kg of compound in anesthetized dogs. Value was reported for experiment 2; assay type: functional, Canis lupus familiaris; in short: as §1
Canis familiaris [6] = species on record: Canis familiaris; test: In vitro electrophysiological evaluation in canine cardiac Purkinje fibres reported as percent change Vmax at 10 uM at concentration range of 0.1-10 uM; Minimal (<10% decrease or increase in Vmax).; assay type: functional; details: Canis lupus familiaris, Purkinje fiber
In short: (§3)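 Canine cardiac Purkinje fibres, intracellular microelectrode recording, paced at a basic cycle length of 1 s. APD95 and Vmax read simultaneously. Compound: 10 mM stock in deionized water, diluted into Tyrode's solution, tested over the stated concentration range. Each fibre used once as its own control. Result is % change from control, given at 10 µM or as the maximum with its concentration. M = <10% decrease or an increase in Vmax.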

Canis familiaris [7] = test: Conduction time was determined by intraduodenal administration of 10 mg/kg (low dose) of compound in anesthetized dogs. Value was reported for experiment 1; assay type: functional, Canis lupus familiaris; in short: as §2
Canis familiaris [8] = species on record: Canis familiaris; test: In vitro electrophysiological evaluation in canine cardiac Purkinje fibres reported as percent change Vmax at 10 uM at concentration range of 0.1-100 uM.; assay type: functional, organism-based; details: Canis lupus familiaris, Purkinje fiber; in short: as §3
Canis familiaris [9] = test: Mean arterial blood pressure was determined by intraduodenal administration of two dosages of 3 mg/kg of compound in anesthetized dogs. Value was reported for experiment 2; assay type: functional, Canis lupus familiaris
Canis familiaris [10] = species on record: Canis familiaris; test: In vitro electrophysiological evaluation in canine cardiac ventricular muscle reported as maximum % change for functional refractory period (FRP) at 0.1-10 uM concentration range; concentration at which it occurred is 10 uM.; parameters: species or system Canis lupus familiaris, Muscle tissue
In short: (§4)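 Canine right ventricle and papillary muscle strips in oxygenated Tyrode's solution, fitted with stimulating and recording electrodes. The extra-stimulus conduction-interval method was adapted for in vitro use. FRP and CT were read from a conduction-interval curve before and after various compound concentrations, and expressed as percent change from control. Compounds were taken from 10 mM deionized-water stock into Tyrode's. Each strip was used once as its own control.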

Canis familiaris [11] = test: Heart rate was determined by intraduodenal administration of two dosages of 30 mg/kg of compound in anesthetized dogs. Value was reported for experiment 1; assay type: functional, Canis lupus familiaris; in short: as §2
Canis familiaris [12] = test: Left ventricular refractory period was determined by intraduodenal administration of 3 mg/kg (low dose) of compound in anesthetized dogs. Value was reported for experiment 2; assay type: functional, Canis lupus familiaris, Cardiac ventricle; in short: as §1
Canis familiaris [13] = test: Conduction time was determined by intraduodenal administration of 10 mg/kg (high dose) of compound in anesthetized dogs. Value was reported for experiment 2; assay type: functional, Canis lupus familiaris; in short: as §2
Canis familiaris [14] = test: Heart rate was determined by intraduodenal administration of two dosages of 10 mg/kg of compound in anesthetized dogs. Value was reported for experiment 2; assay type: functional, Canis lupus familiaris; in short: as §2
Canis familiaris [15] = test: Heart rate was determined by intraduodenal administration of two dosages of 3 mg/kg of compound in anesthetized dogs. Value was reported for experiment 2; assay type: functional, Canis lupus familiaris; in short: as §2
Canis familiaris [16] = test: Conduction time was determined by intraduodenal administration of 3 mg/kg (low dose) of compound in anesthetized dogs. Value was reported for experiment 2; assay type: functional, Canis lupus familiaris; in short: as §2
Canis familiaris [17] = species on record: Canis familiaris; test: In vitro electrophysiological evaluation in canine cardiac Purkinje fibres reported as maximum percent change Vmax concentration range of 0.1-100 uM; conduction block; assay type: functional; details: Canis lupus familiaris; Purkinje fiber; in short: as §3
Canis familiaris [18] = test: Mean arterial blood pressure was determined by intraduodenal administration of two dosages of 30 mg/kg of compound in anesthetized dogs. Value was reported for experiment 1; assay type: functional, Canis lupus familiaris; in short: as §1
Canis familiaris [19] = species on record: Canis familiaris; test: In vitro electrophysiological evaluation in canine cardiac Purkinje fibres reported as percent change Vmax at 10 uM at concentration range of 0.1-100 uM; Minimal (<10% decrease or increase in Vmax).; assay type: functional, organism-based; details: Canis lupus familiaris, Purkinje fiber; in short: as §3
Canis familiaris [20] = species on record: Canis familiaris; test: In vitro electrophysiological activity in canine cardiac occurred is 10 uM.; assay type: functional, Canis lupus familiaris, Heart
Canis familiaris [21] = species on record: Canis familiaris; test: In vitro electrophysiological evaluation in canine cardiac Purkinje fibres reported as % change for action potential duration at a concentration of 10 uM; assay type: functional, Canis lupus familiaris, Purkinje fiber; in short: as §3
Canis familiaris [22] = species on record: Canis familiaris; test: In vitro electrophysiological activity in canine cardiac occurred is 100 uM.; assay type: functional, Canis lupus familiaris, Heart
Canis familiaris [23] = species on record: Canis familiaris; test: In vitro electrophysiological evaluation in canine cardiac occurred is 100 uM.; assay type: functional; details: Canis lupus familiaris; Heart
Canis familiaris [24] = species on record: Canis familiaris; test: In vitro electrophysiological evaluation in canine cardiac Purkinje fibres reported as maximum percent change Vmax concentration range of 0.1-10 uM; Minimal (<10% decrease or increase in Vmax).; assay type: functional; details: Canis lupus familiaris; Purkinje fiber; in short: as §3
Canis familiaris [25] = species on record: Canis familiaris; test: In vitro electrophysiological evaluation in canine cardiac ventricular muscle reported as % change for conduction time(CT) at 10 uM at 0.1-10 uM concentration range; Minimal (<10% decrease or increase in CT).; assay type: functional, Canis lupus familiaris, Muscle tissue
Canis familiaris [26] = test: Left ventricular refractory period was determined by intraduodenal administration of 10 mg/kg (high dose) of compound in anesthetized dogs. Value was reported for experiment 2; assay type: functional, Canis lupus familiaris, Cardiac ventricle; in short: as §1
Canis familiaris [27] = species on record: Canis familiaris; test: In vitro electrophysiological evaluation in canine cardiac ventricular muscle reported as % change for the functional refractory period (FRP) at 10 uM at concentration range of 0.1-10 uM; parameters: species or system Canis lupus familiaris, Muscle tissue; in short: as §4
Canis familiaris [28] = species on record: Canis familiaris; test: In vitro electrophysiological evaluation in canine cardiac ventricular muscle reported as maximum % change for conduction time(CT) at 0.1-10 uM concentration range; Minimal (<10% decrease or increase in CT).; assay type: functional, Canis lupus familiaris, Muscle tissue; in short: as §4
Canis familiaris [29] = test: Heart rate was determined by intraduodenal administration of two dosages of 10 mg/kg of compound in anesthetized dogs. Value was reported for experiment 1; assay type: functional, Canis lupus familiaris; in short: as §2

`Cl.O=C1C2CCN(CC2)C1CCCc1ccc(Cl)cc1` (centres undefined) was tested, and the “LV FRP” value (Canis familiaris [1]) was 19%, the “LV FRP” value (Canis familiaris [2]) was 15% and the Mean blood pressure (Canis familiaris [3]) was -4%. The CT (Canis familiaris [4]) was 2%, the Mean blood pressure (Canis familiaris [5]) was 24% and the Vmax (Canis familiaris [6]) was < 10%. It also gave a CT (Canis familiaris [7]) of 0%, a Vmax (Canis familiaris [8]) of -41% and a Mean blood pressure (Canis familiaris [9]) of 20%. For the same molecule, the FRP (Canis familiaris [10]) was 39% and 23%, the HR (Canis familiaris [11]) was -31% and the “LV FRP” value (Canis familiaris [12]) was 5%. For the same molecule, the CT (Canis familiaris [13]) was 13%, the HR (Canis familiaris [14]) was -14% and the HR (Canis familiaris [15]) was -2%. For the same molecule, the CT (Canis familiaris [16]) was 3%, the Vmax (Canis familiaris [17]) was < 10% and the Mean blood pressure (Canis familiaris [18]) was 5%. For the same molecule, the Vmax (Canis familiaris [19]) was < 10%, the APD95 (Canis familiaris [20]) was 6% and the APD95 (Canis familiaris [21]) was 6%. For the same molecule, the APD95 (Canis familiaris [22]) was -11% and -18%, the Vmax (Canis familiaris [23]) was -12% and the Vmax (Canis familiaris [24]) was < 10%. The CT (Canis familiaris [25]) was <10%, the “LV FRP” value (Canis familiaris [26]) was 9% and the FRP (Canis familiaris [27]) was 39% and 23%. The CT (Canis familiaris [28]) was <10% and the HR (Canis familiaris [29]) was -17%.
